Published values collected from several papers.
Protocols differ between the studies behind these lines.
Read-out: cell growth or viability

With `Cc1c(C(=O)O)ccc2c3n(nc12)[C@@H]1[C@H](C3)N(CC2CC2)[C@@]2(C(=O)Nc3cc(Cl)ccc32)[C@H]1c1cccc(Cl)c1F` the GI50 was over 0.09 µM (U2OS).
With `Cc1nc(Nc2ccc3c(c2)CC(=O)N3)c2ccccc2n1` the IC50 was 10.5 µM (H22; MTT).
The EC50 of `C=CC(=O)NC1CCN(c2ncc3ncnc(Nc4ccc(Oc5ccc6c(c5)ncn6C)c(C)c4)c3n2)CC1` is reported as 0.0351 µM (HPAC).
For `COc1ccc(COC[C@@](O)(CNCc2ccc(F)cc2)[C@@H]2CC[C@@H](C)C[C@H]2OCc2ccc(OC)cc2)cc1`, the inhibition was 95% (HeLa; MTT; 10 µM, 72 h).
The IC50 of `Cc1nc(N(C)c2ccc3c(c2)/C(=C/c2ccccc2Cl)C(=O)N3C)c2ccccc2n1` is reported as 8.98 µM (H22; MTT).
With `O=C(/C=C/c1ccc(F)cc1)Nc1cc(-c2ccnc(N3CCC(O)CC3)c2)ccn1` the inhibition was 81.5% (HeLa; MTT; 5 µM).
The inhibition of `COc1ccc(CNC[C@](O)(COCc2ccc(OC)cc2)[C@@H]2CC[C@@H](C)C[C@H]2OCc2ccc(OC)cc2)cc1` is reported as 96.9% (HeLa; MTT; 10 µM, 72 h).
`CC1(C)CCC2(CC1)N[C@@H](C(=O)N[C@@H]1CC[C@@H](C(N)=O)OC1)[C@H](c1ccnc(Cl)c1F)[C@]21C(=O)Nc2cc(Cl)ccc21` gave a GI50 of over 1 µM (U2OS; resazurin; 72 h).
`O=C(C=Cc1ccccc1)Nc1cccc(-c2ccnc(N3CCC(O)CC3)c2)c1` gave an inhibition of 55.7% (HeLa; MTT; 5 µM).
With `COc1ccc(CNC[C@@](C)(O)[C@@H]2CC[C@@H](C)C[C@H]2OCc2ccccc2)cc1` the inhibition was 98.9% (HeLa; MTT; 30 µM, 72 h).
`COc1cc2ncnc(N(C)c3ccc4c(c3)/C(=C/c3cccc(Cl)c3)C(=O)N4C)c2cc1OC` has an IC50 of 4.47 µM (H22; MTT).
With `O=C(C=Cc1cccc(F)c1)Nc1cc(-c2ccnc(N3CCC(O)CC3)c2)ccn1` the inhibition was 82.7% (HeLa; MTT; 5 µM).
`C[C@@H]1CC[C@@H]([C@@](O)(CNCc2ccccc2)COCc2ccc(F)cc2)[C@H](OCc2ccc(F)cc2)C1` has an inhibition of 96% (HeLa; MTT; 10 µM, 72 h).
`O=C(C=Cc1ccccc1)Nc1cc(-c2ccnc(N3CCC(O)CC3)c2)ccn1` gave an inhibition of 75.2% (HeLa; MTT; 5 µM).
For `Cc1nc(N(Cc2ccccc2)c2ccc3c(c2)/C(=C/c2ccccc2)C(=O)N3Cc2ccccc2)c2ccccc2n1` (mixture of isomers), the IC50 was 0.88 µM (H22; MTT).
For `COc1cccc(CNC[C@@](C)(O)[C@@H]2CC[C@@H](C)C[C@H]2OCc2ccccc2)c1`, the inhibition was 97.9% (HeLa; MTT; 30 µM, 72 h).
For `Cc1cc(NC(=O)C=Cc2ccccc2)cc(-c2ccnc(N3CCC(O)CC3)c2)c1`, the inhibition was 26.6% (HeLa; MTT; 5 µM).
For `C[C@@H]1CC[C@@H]([C@](C)(O)Cn2cnc3ccccc32)[C@H](OCc2ccccc2)C1`, the inhibition was 89% (HeLa; MTT; 30 µM, 72 h).
`Cc1cccc(/C=C/C(=O)Nc2cccc(-c3ccnc(N4CCC(CO)CC4)c3)c2)c1` gave an inhibition of 56.2% (HeLa; MTT; 5 µM).
